Assay outcomes: PubChem, Broad Institute
The list is not random: actives were taken first. Their share in the collection is about 2%.
Xi reactivation: activators of X-chromosome reactivation in mouse fibroblasts; XiGFP mouse fibroblasts, % GFP-positive cells imaging, 3 d; cells co-treated with 5-aza-dC sensitizer; scaled so ellipticine positive control = 100%; activation, % at 7.58 µM; actives 0.055% (n = 360,000);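 active = mean normalized replicate activation at least 10% and every replicate at or above 10%; inconclusive = only one of the two criteria met; inactive = mean below 10% and not all replicates reach 10%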;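 note: 0% = median of on-plate neutral control wells and 100% = ellipticine 6 µM median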
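Material: XiGFP fibroblasts, SV40-immortalized. Buffer or medium: DMEM plus 5-aza-dC sensitizer. Compound: single concentration per compound, delivered by pin transfer. Times: 3 days compound exposure. Controls: ellipticine 6 µM.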
E-sel inducer: E-selectin induction on HUVECs. activation, % at 7.58 µM. actives 0.37% (n = 260,000). P16581. AID 686992. HUVEC E-selectin immunofluorescence imaging; normalized: neutral wells 0, TNF-alpha wells 100;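 active = mean E-selectin-positive cell signal at least 10% of the positive control, reached in at least 60% of replicates, without over 20% cell loss; inconclusive = no rule given, readout overlaps actives, possibly toxicity-flagged; inactive = the rest, including those meeting only one limit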
Target sequence (P16581 whole entry, looked up): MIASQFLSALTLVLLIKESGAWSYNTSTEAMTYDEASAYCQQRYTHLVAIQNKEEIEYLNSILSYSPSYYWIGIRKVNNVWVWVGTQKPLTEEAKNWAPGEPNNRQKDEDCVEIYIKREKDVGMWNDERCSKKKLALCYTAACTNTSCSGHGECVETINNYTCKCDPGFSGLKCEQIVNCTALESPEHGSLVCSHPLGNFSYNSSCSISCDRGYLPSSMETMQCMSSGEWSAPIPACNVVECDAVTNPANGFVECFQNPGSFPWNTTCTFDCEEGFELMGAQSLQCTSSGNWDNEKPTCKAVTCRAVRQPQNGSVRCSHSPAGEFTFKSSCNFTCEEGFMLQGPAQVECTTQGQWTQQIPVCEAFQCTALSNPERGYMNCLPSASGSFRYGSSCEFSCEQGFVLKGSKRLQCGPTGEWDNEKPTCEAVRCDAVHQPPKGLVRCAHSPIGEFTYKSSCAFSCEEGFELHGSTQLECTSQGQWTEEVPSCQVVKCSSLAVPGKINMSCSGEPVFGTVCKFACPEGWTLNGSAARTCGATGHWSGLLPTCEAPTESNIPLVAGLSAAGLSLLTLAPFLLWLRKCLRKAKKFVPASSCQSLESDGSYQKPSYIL
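Assay system: HUVEC primary endothelial cells. Input: 3,000 HUVEC seeded per well. Doses: one compound dose added by pin transfer. Read-out basis: % PE-positive cells. Benchmarks: TNF-alpha high, DMSO low. Detection: immunofluorescence imaging. Buffer or medium: EGM-2, gelatin.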
RAD54 branch: RAD54 (human) branch migration inhibition. inhibition, % at 10.4 µM. actives 0.14% (n = 360,000). Q92698. RAD54 Holliday junction branch migration, FAM/BHQ fluorescence;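 active = mean normalized replicate activity at least 40 and at least half of replicates scoring 40 or more; inconclusive = only one of the two criteria met; inactive = mean below 40 and under half of replicates reaching 40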;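 note: 0% = median of neutral control wells and 100% = median of positive control wells; inhibitors cause a drop in the FAM fluorescence signal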
PglD inh: blocks C. jejuni PglD acetyltransferase activity | purified PglD enzyme, DTNB colorimetric CoA detection | inhibition, % at 12.5 µM | actives 0.098% (n = 360,000) | AID 602405; in the data active = inhibition above about 16%, passing the limit was not always enough; inconclusive = no clear call, values can overlap the other calls
RAD52 inh: RAD52 (human) annealing inhibition; actives 0.46% (n = 360,000); AID 651710; recombinant RAD52 DNA annealing, FRET fluorescence; P43351; inhibition, % at 18.7 µM;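 active = every replicate showing at least 50% inhibition; inconclusive = mean inhibition at least 50% but not in every replicate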
Ecoli rRNA inh: inhibits bacterial ribosomal RNA function over humanized ribosomes | GFP signal change (wild-type ribosome), % (no concentration beside the values) | actives 1.6% (n = 350,000) | E. coli WT GFP vs humanized-ribosome RFP mutants, fluorescence, 24 h; hits give low values; DMSO median 0, no signal -100 | AID 720706;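 active = significant combined selectivity score with lowered wild-type GFP, culture density cut under 30%, mutant RFP and density less affected; inactive = any of these conditions unmet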
AID977621: growth inhibition of wild-type GFP E. coli, dose response, H69 mutant RFP, cherry-pick. E. coli wild-type GFP strain growth, fluorescence, 24 h. 1,900 tested, under 10 active. shares compounds with Ecoli rRNA inh. AID 977621. activity change, negative = inhibition at 50 µM;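 active = Wild-type ribosome reporter drop at least double the humanized mutant ribosome reporter drop, growth loss under a set limit; inconclusive = no clear call, values can overlap the other calls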;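 note: wild-type GFP and H69 mutant RFP strains grown together 50/50 in each well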
AID977628: E. coli growth inhibition, wild-type GFP versus h24 humanized RFP strain, dose response, h24 mutant RFP vs wild-type GFP, cherry-pick | shares compounds with Ecoli rRNA inh | 1,900 tested, under 10 active | activity change, negative = inhibition at 50 µM | E. coli WT GFP strain growth, fluorescence, 24 h;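 active = compound lowering the normal-ribosome reporter at least twice as much as the humanized-ribosome reporter, growth loss under a set limit; inconclusive = no clear call, values can overlap the other calls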;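 note: wild-type GFP and h24 humanized RFP strains co-cultured 1 to 1 per well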
Numbers without * were called inactive; ? = inconclusive; . = not tested or not shown.

SMILES | Xi reactivation | E-sel inducer | RAD54 branch | PglD inh | RAD52 inh | Ecoli rRNA inh | AID977621 | AID977628
CCCNC(=O)c1ccc2nc(-c3ccccc3)c(-c3ccccc3)nc2c1 | . | . | -2 | -2 | -10 | . | . | .
COc1ccc(C(=O)NCCC2=CCCCC2)cc1[N+](=O)[O-] | 0 | 1 | -2 | 3 | -13 | -22* | -13 | -10
CO[C@H](CN(C)S(=O)(=O)c1ccccc1)[C@H](C)CN(C(=O)Nc1ccccc1F)[C@H](C)CO | 0 | 0 | 5 | 2 | 1 | 1 | . | .
O=C([C@H]1[C@H](CO)[C@H]2Cn3c(cccc3=O)[C@@H]1N2CC1CCCC1)N1CCc2ccccc2C1 | 0 | 0 | -3 | 7 | -3 | -4 | . | .
CSc1ccccc1OCc1cc(C(=O)N(C)Cc2nonc2C)no1 | 0 | . | -1 | 1 | -3 | -30* | -14 | -12
Cc1ccc(NC(=O)C2CCCN(c3ncnc4c3nc3n4CCCCC3)C2)cc1Cl (stereo unspecified) | 0 | . | 14 | -5 | -6 | -18* | -0.089 | ?
COc1cccc(CNC(=O)C[C@@H]2CC[C@@H]3[C@H](COc4ccc(NS(=O)(=O)c5ccccc5F)cc4C(=O)N3C)O2)c1 | 0 | 0 | -3 | -2 | 16 | -2 | . | .
O=C(NC(=S)NCc1ccco1)c1ccccc1 | 0 | 0 | . | . | -14 | 6 | . | .
C[C@@H]1CCCCO[C@@H](CN(C)S(C)(=O)=O)[C@@H](C)CN([C@H](C)CO)C(=O)c2cc(NS(=O)(=O)c3ccccc3)ccc2O1 | -1 | 0 | -21 | -1 | -1 | 1 | . | .
CCOC(=O)c1cc(C)nc(N2CCCCC2)c1C#N | 0 | 0 | . | . | -9 | -21* | 1.3 | .
Cc1noc(C)c1S(=O)(=O)Nc1ccc2c(c1)C(=O)N([C@@H](C)CO)C[C@H](C)[C@H](CN(C)S(=O)(=O)c1ccc(F)cc1)O2 | 0 | 0 | . | . | 13 | -2 | . | .
COc1cccc(OC)c1CNC(=O)CCSCc1ccccc1F | 0 | 0 | . | . | -23 | -35* | 3.2 | -7.1
COC(=O)CN1C(=S)N(c2ccc(F)cc2)C(=O)C1CC(=O)Nc1ccc(OC)cc1 (stereo unspecified) | 0 | 0 | -7 | 6 | -7 | -22* | . | -13
C[C@@H]1CN([C@H](C)CO)C(=O)c2cccc(NS(=O)(=O)c3cn(C)cn3)c2O[C@@H]1CN(C)Cc1ccc(C(=O)Nc2ccccc2N)cc1 | -1 | . | . | . | 8 | -1 | . | .
CCCC(=O)N1CCC2(CC1)CN(C(=O)C1CCCC1)[C@H](CO)c1[nH]c3cc(OC)ccc3c12 | 0 | 2 | . | . | 2 | -1 | . | .
COc1ccc(S(=O)(=O)Nc2cccc3c2O[C@@H](CN(C)C(=O)Nc2c(C)noc2C)[C@H](C)CN([C@@H](C)CO)C3=O)cc1 | 0 | -10 | 0 | -2 | -3 | 0 | . | .
COC(=O)c1ccc(/C=C2\SC(=S)N(CCCC(=O)N3CCOCC3)C2=O)cc1 | 0 | 0 | -12 | -1 | -7 | 6 | . | .
N#Cc1nc(Cc2ccccc2)oc1N1CCCC1 | 0 | . | . | . | -14 | -23* | . | ?
CN(C)c1ccc(/C=N/NC(=O)c2nnn(-c3nonc3N)c2CN(C)c2ccccc2)cc1 | 0 | . | -8 | 3 | -21 | 6 | . | .
CC(C)(C)c1ccc(-c2noc(CCC(=O)NCc3ccco3)n2)cc1 | 0 | -1 | . | . | -6 | -24* | -5.1 | ?
CCCNC(=O)N1C[C@@H](C)[C@@H](OC)CN(C)C(=O)c2ccc(NS(C)(=O)=O)cc2OC[C@@H]1C | 0 | 0 | 1 | 3 | -13 | 4 | . | .
Cc1nn(-c2ccccc2)cc1/C=N/O | . | 7 | 5 | 0 | . | . | . | .
CCC(=O)N1[C@@H]2c3cccc(=O)n3C[C@@H]2[C@@H](CO)[C@@H]1C(=O)NCC1CC1 | 0 | -1 | -11 | 2 | -3 | -2 | . | .
COc1ccc(NC(=O)Nc2cccc3c2O[C@H](CN(C)S(=O)(=O)c2ccc(C)cc2)[C@H](C)CN([C@@H](C)CO)C3=O)cc1 | -2 | -2 | -1 | 5 | -2 | -19* | . | ?
CNC(=S)N1CCc2cc(OC)c(OC)cc2C1COc1ccc(F)cc1 (stereo unspecified) | 0 | . | . | . | -6 | -4 | . | .
SMILES | Xi reactivation | E-sel inducer | RAD54 branch | PglD inh | RAD52 inh | Ecoli rRNA inh | AID977621 | AID977628
Cc1occc1-c1nnc(SCC(=O)Nc2nc(-c3ccccc3)cs2)o1 | . | . | -9 | 2 | -10 | -24* | ? | -7.2
C[C@H]1CN([C@@H](C)CO)C(=O)Cc2cc(NS(=O)(=O)c3ccc(Cl)cc3)ccc2O[C@@H]1CN(C)Cc1ccc(Oc2ccccc2)cc1 | 1 | 0 | -7 | 1 | 11 | 0 | . | .
Cc1ccc(S(=O)(=O)N2CCCCC2C(=O)N2CCN(c3ccccc3F)CC2)cc1 (stereo unspecified) | . | . | . | . | -9 | -20* | 4.2 | -12
Cc1ccccc1Nc1c(-c2cccnc2)nc2ccc(Br)cn12 | 0 | 0 | . | . | -11 | -25* | 6.9 | 0.28
C[C@@H]1CN([C@H](C)CO)C(=O)c2cc(NC(=O)C3CCCCC3)ccc2O[C@@H]1CN(C)C | 0 | 1 | 0 | -2 | 1 | 3 | . | .
COc1ccc(C(=O)Nc2cccc3ccccc23)cc1 | 0 | 0 | 3 | -1 | -6 | -19* | -11 | -12
COc1cccc(SCC(=O)N2CCN(c3ccccc3)CC2)c1 | 0 | . | -8 | 7 | -12 | -23* | -12 | ?
C/C=C/c1ccc2c(c1)O[C@H](CN(C)C)[C@H](C)CN([C@@H](C)CO)S2(=O)=O | -1 | 1 | -2 | -3 | 4 | 4 | . | .
C[C@H](NC(=O)C[C@H]1CC[C@H](NS(=O)(=O)c2cccc(F)c2)[C@H](CO)O1)c1ccccc1 | 0 | 0 | 6 | -2 | -1 | 2 | . | .
C[C@H]1CN([C@@H](C)CO)C(=O)c2cc(-c3ccccc3F)cnc2O[C@@H]1CN(C)Cc1cccc(F)c1 | . | . | -2 | 2 | 13 | . | . | .
Cc1cc(C)c(OCCN(C)Cc2ccccc2)c(Br)c1 | 0 | -2 | . | . | 6 | -23* | 4.1 | -8.3
